Laboratory results: ChEMBL document CHEMBL3124793, “Discovery of spirofused piperazine and diazepane amides as selective histamine-3 antagonists with in vivo efficacy in a mouse model of cognition” (J Med Chem, 2014)
pEC50, pIC50, pKi: −log10 of the molar value. Activity calls are given as the source filed them.

How the values were obtained:
[1] = molecular target: Sodium-dependent noradrenaline transporter (Homo sapiens) (UniProt P23975); experiment: Activity at NET (unknown origin) at 10 uM relative to control
Sodium-dependent noradrenaline transporter (Homo sapiens), sequence (P23975 whole entry): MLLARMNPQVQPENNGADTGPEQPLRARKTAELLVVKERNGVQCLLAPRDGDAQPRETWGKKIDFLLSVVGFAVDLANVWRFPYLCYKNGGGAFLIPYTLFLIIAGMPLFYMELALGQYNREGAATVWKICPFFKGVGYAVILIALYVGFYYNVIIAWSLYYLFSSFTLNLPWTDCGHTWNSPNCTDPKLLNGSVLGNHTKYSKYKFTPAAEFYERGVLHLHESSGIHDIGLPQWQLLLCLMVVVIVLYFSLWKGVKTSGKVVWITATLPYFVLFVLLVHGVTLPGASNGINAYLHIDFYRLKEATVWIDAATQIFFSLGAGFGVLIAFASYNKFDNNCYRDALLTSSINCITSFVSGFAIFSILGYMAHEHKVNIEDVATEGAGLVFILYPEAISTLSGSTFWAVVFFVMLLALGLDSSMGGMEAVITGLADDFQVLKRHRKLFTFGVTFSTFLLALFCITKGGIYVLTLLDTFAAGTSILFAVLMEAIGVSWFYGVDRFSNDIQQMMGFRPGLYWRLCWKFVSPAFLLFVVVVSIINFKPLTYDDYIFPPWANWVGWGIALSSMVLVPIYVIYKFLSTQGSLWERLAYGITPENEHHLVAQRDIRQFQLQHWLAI
How it was run: (§1)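 Single-concentration binding at 10 μM against a panel of off-targets, run by an outside testing laboratory; activity judged against each assay's defined criteria.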

[2] = molecular target: D(2) dopamine receptor (Homo sapiens) (UniProt P14416); experiment: Activity at dopamine D2 receptor (unknown origin) at 10 uM relative to control; how it was run: as §1
D(2) dopamine receptor (Homo sapiens), sequence (P14416 whole entry): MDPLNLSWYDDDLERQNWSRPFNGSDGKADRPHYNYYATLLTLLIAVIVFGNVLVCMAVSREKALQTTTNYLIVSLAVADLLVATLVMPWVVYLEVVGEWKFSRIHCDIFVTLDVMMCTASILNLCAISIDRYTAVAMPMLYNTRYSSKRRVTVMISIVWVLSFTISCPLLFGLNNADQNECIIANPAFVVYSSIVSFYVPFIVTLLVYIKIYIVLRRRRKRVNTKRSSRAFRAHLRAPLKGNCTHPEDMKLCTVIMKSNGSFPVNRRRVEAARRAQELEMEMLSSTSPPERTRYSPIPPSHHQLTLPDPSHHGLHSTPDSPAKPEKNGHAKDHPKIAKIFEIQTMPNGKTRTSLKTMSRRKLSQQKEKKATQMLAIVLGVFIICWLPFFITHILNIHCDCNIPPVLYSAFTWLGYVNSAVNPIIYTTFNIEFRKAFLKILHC

[3] = molecular target: Adenosine receptor A2a (Homo sapiens) (UniProt P29274); experiment: Activity at adenosine A2a receptor (unknown origin) at 10 uM relative to control; how it was run: as §1
Adenosine receptor A2a (Homo sapiens), sequence (P29274 whole entry): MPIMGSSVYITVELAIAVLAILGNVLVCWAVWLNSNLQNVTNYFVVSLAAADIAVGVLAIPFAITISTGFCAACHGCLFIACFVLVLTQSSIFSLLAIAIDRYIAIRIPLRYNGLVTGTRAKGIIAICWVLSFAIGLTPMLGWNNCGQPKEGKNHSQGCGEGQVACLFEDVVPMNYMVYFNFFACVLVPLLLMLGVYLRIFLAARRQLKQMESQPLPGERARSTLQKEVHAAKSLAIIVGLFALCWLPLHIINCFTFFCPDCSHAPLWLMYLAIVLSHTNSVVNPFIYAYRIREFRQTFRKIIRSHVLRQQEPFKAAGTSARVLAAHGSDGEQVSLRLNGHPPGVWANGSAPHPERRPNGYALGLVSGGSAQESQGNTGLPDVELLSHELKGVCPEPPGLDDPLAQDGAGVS

[4] = Percentage unbound in human plasma; format: ADME, cell-free
How it was run: (§2)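 Plasma protein binding in human or rat plasma, expressed as percent free.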

[5] = molecular target: T1, Histamine H3 receptor (Homo sapiens, UniProt Q9Y5N1); experiment: Antagonist activity at human histamine H3 receptor long form expressed in CHOK1 cells assessed as inhibition of R-alpha-methylhistamine-induced [35S]GTPgammaS binding after 3 hrs by scintillation proximity assay; format: functional, cell-based, CHO-K1
T1 sequence (Q9Y5N1 whole entry): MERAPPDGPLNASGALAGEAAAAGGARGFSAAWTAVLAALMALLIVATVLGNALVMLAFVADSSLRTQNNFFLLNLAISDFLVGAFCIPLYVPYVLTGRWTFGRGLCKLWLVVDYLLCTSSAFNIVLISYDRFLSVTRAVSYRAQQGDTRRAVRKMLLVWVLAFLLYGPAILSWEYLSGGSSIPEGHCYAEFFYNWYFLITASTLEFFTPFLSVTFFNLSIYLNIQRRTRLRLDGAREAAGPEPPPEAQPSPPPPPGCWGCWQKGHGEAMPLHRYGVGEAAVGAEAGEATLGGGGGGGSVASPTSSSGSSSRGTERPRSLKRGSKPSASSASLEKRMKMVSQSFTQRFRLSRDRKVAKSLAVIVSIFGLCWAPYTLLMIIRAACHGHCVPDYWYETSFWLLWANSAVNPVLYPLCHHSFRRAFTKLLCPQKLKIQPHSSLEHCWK
How it was run: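 Membranes from CHO-K1 cells stably expressing human H3R long form (445 aa) incubated 3 h with test compound, 25 nM R-α-methylhistamine, 10 μM GDP, 0.2 nM [35S]GTPγS and WGA PVT SPA beads; bead-bound [35S]GTPγS counted by scintillation. Average of n > 2, standard error <20%.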

[6] = Intrinsic clearance in rat liver microsomes; format: ADME; settings: read-out: CLH
[7] = molecular target: Histamine H1 receptor (Homo sapiens) (UniProt P35367); experiment: Activity at histamine H1 receptor (unknown origin) at 10 uM relative to control; how it was run: as §1
Histamine H1 receptor (Homo sapiens), sequence (P35367 whole entry): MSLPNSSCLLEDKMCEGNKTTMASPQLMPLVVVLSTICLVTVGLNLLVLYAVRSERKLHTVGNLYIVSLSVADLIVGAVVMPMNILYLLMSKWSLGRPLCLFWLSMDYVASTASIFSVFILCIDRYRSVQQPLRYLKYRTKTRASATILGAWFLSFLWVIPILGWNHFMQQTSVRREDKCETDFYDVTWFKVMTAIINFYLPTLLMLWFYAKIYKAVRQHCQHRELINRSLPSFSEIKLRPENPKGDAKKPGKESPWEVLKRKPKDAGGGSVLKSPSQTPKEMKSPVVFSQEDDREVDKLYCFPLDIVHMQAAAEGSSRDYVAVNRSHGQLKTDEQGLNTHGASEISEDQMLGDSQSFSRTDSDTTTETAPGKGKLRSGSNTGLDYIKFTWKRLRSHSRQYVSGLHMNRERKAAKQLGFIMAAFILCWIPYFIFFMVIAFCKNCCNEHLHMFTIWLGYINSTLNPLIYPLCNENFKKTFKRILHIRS

[8] = Volume of distribution at steady state in rat at 2.4 umol/kg, iv; format: ADME, organism-based; settings: in vivo, read-out: Vdss
How it was run: (§3)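 IV dosing in male fasted rats, doses in μmol/kg; mean Vss, half-life and clearance derived; number of rats per compound reported.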

[9] = tested on: Rattus norvegicus; experiment: […] clearance in rat at 2.4 umol/kg, iv; format: ADME, organism-based; settings: in vivo; how it was run: as §3
[10] = molecular target: T2, Muscarinic acetylcholine receptor M2 (Homo sapiens) (UniProt P08172); experiment: Activity at muscarinic M2 receptor (unknown origin) at 10 uM relative to control; how it was run: as §1
T2 sequence (whole entry): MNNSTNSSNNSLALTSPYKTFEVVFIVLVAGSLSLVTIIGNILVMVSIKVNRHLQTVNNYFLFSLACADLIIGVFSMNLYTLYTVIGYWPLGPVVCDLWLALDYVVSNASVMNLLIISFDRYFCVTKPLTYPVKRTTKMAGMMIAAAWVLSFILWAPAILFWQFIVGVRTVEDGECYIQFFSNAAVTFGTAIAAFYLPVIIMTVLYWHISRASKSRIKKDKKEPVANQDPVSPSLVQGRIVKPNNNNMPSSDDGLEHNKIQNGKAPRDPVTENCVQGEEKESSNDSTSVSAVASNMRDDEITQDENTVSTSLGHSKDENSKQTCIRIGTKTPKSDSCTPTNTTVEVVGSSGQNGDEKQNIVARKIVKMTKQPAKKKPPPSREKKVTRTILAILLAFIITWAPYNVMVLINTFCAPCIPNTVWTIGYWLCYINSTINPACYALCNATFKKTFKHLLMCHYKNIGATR

[11] = organism: Homo sapiens; experiment: Activity at nicotinic acetylcholine receptor (unknown origin) at 10 uM relative to control; how it was run: as §1
[12] = Apparent permeability from apical to basolateral side in MDCK cells; format: ADME, cell-based, Canis lupus familiaris; settings: dog
How it was run: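 MDCK monolayers; A-to-B Papp in 1 × 10⁻⁶ cm/s; efflux taken as ratio of A-to-B Papp over B-to-A Papp.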

[13] = Equilibrium solubility of the compound at pH 7.4; format: physicochemical; settings: buffer
[14] = molecular target: Phosphodiesterase 4 (Homo sapiens) (UniProt P27815+Q08499+Q07343+Q08493); experiment: Activity at PDE4 (unknown origin) at 10 uM relative to control; format: protein assay; how it was run: as §1
[15] = Intrinsic clearance in human liver microsomes; format: ADME; settings: read-out: CLH
How it was run: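 Human liver microsomal clearance, expressed as μL/min/mg.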

[16] = Half life in rat at 2.4 umol/kg, iv; format: ADME, organism-based; settings: in vivo; how it was run: as §3
[17] = molecular target: Histamine H4 receptor (Homo sapiens) (UniProt Q9H3N8); experiment: Activity at histamine H4 receptor (unknown origin) at 10 uM relative to control; how it was run: as §1
[18] = organism: Homo sapiens; experiment: Activity at GABA receptor (unknown origin) at 10 uM relative to control; how it was run: as §1
[19] = molecular target: T3, 5-hydroxytryptamine receptor 1A (Homo sapiens) (UniProt P08908); experiment: Activity at 5-HT1A receptor (unknown origin) at 10 uM relative to control; how it was run: as §1
T3 sequence (whole entry): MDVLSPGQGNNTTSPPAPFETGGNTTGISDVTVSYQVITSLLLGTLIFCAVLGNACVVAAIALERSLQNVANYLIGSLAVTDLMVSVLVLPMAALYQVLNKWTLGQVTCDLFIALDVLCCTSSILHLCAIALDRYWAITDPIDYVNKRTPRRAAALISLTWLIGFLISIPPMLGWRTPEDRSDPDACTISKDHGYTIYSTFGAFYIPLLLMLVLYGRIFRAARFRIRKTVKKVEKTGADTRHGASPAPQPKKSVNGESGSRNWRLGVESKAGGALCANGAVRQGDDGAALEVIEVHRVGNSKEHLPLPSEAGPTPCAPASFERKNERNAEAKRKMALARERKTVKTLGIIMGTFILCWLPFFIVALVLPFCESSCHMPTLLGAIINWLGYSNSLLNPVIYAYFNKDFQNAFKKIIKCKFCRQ

[20] = Volume of distribution at steady state in rat at 3 umol/kg, iv; format: ADME, organism-based; settings: in vivo, read-out: Vdss
How it was run: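 Male fasted rats given a single IV dose. Volume of distribution taken as the mean from plasma sampling after the IV dose. Animals per compound: 1 to 7.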

[21] = organism: Rattus norvegicus; experiment: Inhibition of rat sigma-2 receptor at 10 uM relative to control
How it was run: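 Radioligand binding screen within a 144-receptor secondary pharmacology panel, run at a single 10 μM test concentration. The response is expressed as percent activity. Activity was judged against each assay's own defined criteria.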

[22] = Induction of phospholipidosis in mouse I-13.35 cells by EthD-2 staining-based assay; format: cell-based
[23] = tested on: Brain; experiment: Drug uptake in Sprague-Dawley rat brain at 3 umol/kg, iv after 1 hr; format: ADME, organism-based; settings: in vivo
How it was run: (§4)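 3 μmol/kg IV; plasma, brain and CSF sampled at 1 h, n = 4; brain not corrected for ~2–3% vascular contamination; nonspecific binding during CSF sampling not evaluated; mean with standard deviation.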

[24] = tested on: Rattus norvegicus; experiment: […] clearance in rat at 3 umol/kg, iv; format: ADME, organism-based; settings: in vivo; how it was run: as §3
[25] = Plasma clearance in Sprague-Dawley rat; format: ADME, organism-based; settings: read-out: AUC
[26] = Apparent half life in Sprague-Dawley rat; format: ADME, organism-based; settings: in vivo, read-out: t1/2(app) (converted)
[27] = Tmax in Sprague-Dawley rat 3 umol/kg, po; format: ADME, organism-based; settings: in vivo
[28] = Plasma concentration in Sprague-Dawley rat at 3 umol/kg, iv after 1 hr; format: ADME, organism-based; how it was run: as §4
[29] = Half life in rat at 3 umol/kg, iv; format: ADME, organism-based; settings: in vivo; how it was run: as §3
[30] = tested on: Mus musculus; experiment: Cognitive enhancing effect in CF-1 mouse at 1 to 10 mg/kg, sc administered 60 mins prior to acquisition phase by novel object exploration test; format: functional, organism-based
How it was run: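 Male CF-1 mice given 1, 3 or 10 mg/kg s.c. 60 min before acquisition with two identical objects; one object then swapped for a novel one; mice re-tested 15 min later. Novel/familiar interaction ratio (50% = no preference) from manual scoring; mean ± SD; ANOVA with Newman–Keuls post hoc.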

[31] = molecular target: T1, Histamine H3 receptor; experiment: Displacement of [3H]-N-alpha-methylhistamine from human histamine H3 receptor expressed in CHOK1 cells after 1.5 hrs by scintillation proximity assay; format: cell-based, CHO-K1
How it was run: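 Human H3R-CHO-K1 membranes incubated 1.5 h with test compound and [3H]-N-α-methylhistamine in SPA format; nonspecific binding defined with 10 μM imetit; bead-bound radioligand counted. Average of n > 2, standard error <50%.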

[32] = Drug recovery in Sprague-Dawley rat urine at 3 umol/kg, iv after 24 hrs; format: ADME, organism-based; settings: read-out: Drug recovery
[33] = Percentage unbound in rat plasma; format: ADME, cell-free; how it was run: as §2
[34] = Cmax in Sprague-Dawley rat 3 umol/kg, po; format: ADME, organism-based; design: dose 3 umol/kg, route oral; settings: in vivo
[35] = molecular target: Histamine H2 receptor (Homo sapiens) (UniProt P25021); experiment: Activity at histamine H2 receptor (unknown origin) at 10 uM relative to control; how it was run: as §1
Histamine H2 receptor (Homo sapiens), sequence (P25021 whole entry): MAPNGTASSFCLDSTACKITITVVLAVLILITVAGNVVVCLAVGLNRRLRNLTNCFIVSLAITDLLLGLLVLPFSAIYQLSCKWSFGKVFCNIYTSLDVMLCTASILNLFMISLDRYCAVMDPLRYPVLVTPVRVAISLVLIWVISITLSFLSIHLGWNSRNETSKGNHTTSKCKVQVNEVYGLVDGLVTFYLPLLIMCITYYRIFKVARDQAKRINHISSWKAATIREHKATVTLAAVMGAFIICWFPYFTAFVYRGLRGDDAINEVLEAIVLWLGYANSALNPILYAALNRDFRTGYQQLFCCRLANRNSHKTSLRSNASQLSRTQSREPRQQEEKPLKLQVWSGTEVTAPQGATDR

[36] = tested on: Salmonella typhimurium; experiment: Genotoxicity in Salmonella typhimurium by Ames test; format: toxicity, organism-based; settings: salmonella enterica subsp. enterica serovar typhimurium
[37] = Octanol-water partition coefficient, log D of the compound by shake flask HPLC analysis; format: physicochemical
How it was run: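 logD between octanol and water by shake-flask with HPLC analysis.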

[38] = Oral bioavailability in Sprague-Dawley rat 3 umol/kg; format: ADME, organism-based; settings: in vivo
[39] = Drug uptake in Sprague-Dawley rat CSF at 3 umol/kg, iv after 1 hr; format: ADME, organism-based, Cerebrospinal fluid; settings: read-out: Drug uptake; how it was run: as §4
[40] = Half life in rat at 2.1 umol/kg, iv; format: ADME, organism-based; settings: in vivo; how it was run: as §3
[41] = tested on: Rattus norvegicus; experiment: […] clearance in rat at 2.1 umol/kg, iv; format: ADME, organism-based; settings: in vivo; how it was run: as §3
[42] = Volume of distribution at steady state in rat at 2.1 umol/kg, iv; format: ADME, organism-based; settings: in vivo, read-out: Vdss; how it was run: as §3

Row | pIC50 [5] | microsomal CLint [6] [µL/min/mg] | Papp A→B [12] [×10⁻⁶ cm/s] | solubility thermodynamic [13] [µM] | microsomal CLint [15] [µL/min/mg] | Compound | Activity [1] [%] | Activity [2] [%] | Activity [3] [%] | Activity [7] [%] | Activity [10] [%] | Activity [11] [%] | Activity [14] [%] | Activity [17] [%] | Activity [18] [%] | Activity [19] [%] | pKi [31] | logD [37] | other results
1 | 8.72 | < 4 | 5.1 | > 500 | < 4 | O=C(C1CC2(CCN(C3CCOCC3)CC2)C1)N1CCN(C2CCC2)CC1 | > 10 | > 10 | > 10 | > 10 | > 10 | > 10 | > 10 | > 10 | > 10 | > 10 |  |  | fraction unbound [4]: 0.51; Vd [8]: 74 L/kg; CL [9]: 81.2 mL/min/kg; half-life [16]: 852 min
2 | 8.77 | < 4 | 3.6 | > 500 | < 4 | CC(C)N1CCN(C(=O)C2CC3(CCN(C4CCOCC4)CC3)C2)CC1 |  |  |  |  |  |  |  |  |  |  | 9.52 | -0.74 | half-life [40]: 702 min; CL [41]: 78 mL/min/kg; Vd [42]: 64 L/kg

Row | Compound | pIC50 [5] | microsomal CLint [6] [µL/min/mg] | Papp A→B [12] [×10⁻⁶ cm/s] | solubility thermodynamic [13] [µM] | microsomal CLint [15] [µL/min/mg] | Activity [1] [%] | Activity [2] [%] | Activity [3] [%] | Activity [7] [%] | Activity [10] [%] | Activity [11] [%] | Activity [14] [%] | Activity [17] [%] | Activity [18] [%] | Activity [19] [%] | pKi [31] | logD [37] | other results
3 | CC(C)N1CCN(C(=O)[C@H]2CC23CCN(C2CCOCC2)CC3)CC1 | 8.08 | 7 | 13 | > 500 | < 4 | > 10 | > 10 | > 10 | > 10 | > 10 | > 10 | > 10 | > 10 | > 10 | > 10 | 9.10 | -0.26 | Vd [20]: 34.6 L/kg; inhibition [21]: 62%; pEC50 [22]: < 3.52; Drug uptake [23]: 540 nmol/kg; CL [24]: 16.4 mL/min/kg; clearance [25]: 53 mL/min/kg; half-life [26]: 900 min; Tmax [27]: 6 h; concentration at 1 h [28]: 180 nM; half-life [29]: 1520 min; Activity [30]: Active; dose excreted at 24 h [32]: 14%; fraction unbound [33]: 0.87; Cmax [34]: 71 nM; Activity [35]: > 10%; Activity [36]: Non-toxic; bioavailability [38]: 99%; concentration at 1 h [39]: 34 nM
